Bioassay records from PubChem BioAssay.
Statin myotox sup = suppression of simvastatin myotoxicity. C2C12 myotubes + simvastatin, ATP luminescence, 48 h; scaled: DMSO 0, geranylgeraniol control 100. rescue of ATP level, % at 7.49 µM. hit rate 0.78% among 330,000. AID 602340;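 active = mean ATP rescue above about 67%, or every replicate alone reaching that limit, limit read from the data, passing the limit was not always enough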;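 note: myotubes were challenged with 10 µM simvastatin during compound exposure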
SIRT5 block = sirtuin-5 (human) deacylase inhibition; Q9NXA8; Purified SirT5, succinyl-peptide AMC, trypsin-coupled fluorescence; inhibition, % at 15 µM; hit rate 1.1% among 330,000; in the data active = inhibition above about 15%
FGF22 binding = FGF22 (human) thermal shift binding | recombinant FGF22 thermal shift, SYPRO orange fluorescence; percent of sucrose octasulfate shift, DMSO zero | hit rate 1.5% among 340,000 | Q9HCT0 | activity (Tm shift, normalised), % at 9.99 µM;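 active = mean Tm shift, scaled 0 neutral to 100 positive control, at about 1.3% or above, every replicate too, limit read from the data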
rRNA inh HTS = inhibits bacterial ribosomal RNA function over humanized ribosomes | E. coli WT GFP vs humanized-ribosome RFP mutants, fluorescence, 24 h; hits give low values; DMSO median 0, no signal -100 | GFP signal change (wild-type ribosome), % (test concentration not listed) | hit rate 1.6% among 350,000;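 active = significant combined selectivity score with lowered wild-type GFP, culture density cut under 30%, mutant RFP and density less affected; inactive = any of these conditions unmet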
FN deposition inh = fibronectin deposition inhibition. AH1F fibroblasts, Alexa488-fibronectin deposition fluorescence, overnight. inhibition, % at 12.6 µM. hit rate 0.086% among 350,000. AID 743247;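 active = mean inhibition across replicates of 30% or more, regardless of how many single replicates reach that level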;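 note: positive control wells lacked labelled fibronectin entirely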
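Material: AH1F fibroblast monolayer depositing Alexa488-labelled fibronectin into matrix / Amount: 10000 AH1F cells per well / Signal: fluorescence 485/525 nm / Medium: DMEM, 2% serum / Compound: single dose, pinned / Incubation: 1 h cell adhesion before compound, then overnight fibronectin incubation / Reagent: Alexa488-FN, 24 nM final / Read-out: inhibition of fibronectin deposition signal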
E-sel inducer = induces E-selectin expression in human endothelial cells. HUVEC E-selectin immunofluorescence imaging; normalized: neutral wells 0, TNF-alpha wells 100. activation, % at 7.58 µM. hit rate 0.37% among 260,000;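 active = mean E-selectin-positive cell signal at least 10% of the positive control, reached in at least 60% of replicates, without over 20% cell loss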
Target sequence (P16581 whole entry, looked up): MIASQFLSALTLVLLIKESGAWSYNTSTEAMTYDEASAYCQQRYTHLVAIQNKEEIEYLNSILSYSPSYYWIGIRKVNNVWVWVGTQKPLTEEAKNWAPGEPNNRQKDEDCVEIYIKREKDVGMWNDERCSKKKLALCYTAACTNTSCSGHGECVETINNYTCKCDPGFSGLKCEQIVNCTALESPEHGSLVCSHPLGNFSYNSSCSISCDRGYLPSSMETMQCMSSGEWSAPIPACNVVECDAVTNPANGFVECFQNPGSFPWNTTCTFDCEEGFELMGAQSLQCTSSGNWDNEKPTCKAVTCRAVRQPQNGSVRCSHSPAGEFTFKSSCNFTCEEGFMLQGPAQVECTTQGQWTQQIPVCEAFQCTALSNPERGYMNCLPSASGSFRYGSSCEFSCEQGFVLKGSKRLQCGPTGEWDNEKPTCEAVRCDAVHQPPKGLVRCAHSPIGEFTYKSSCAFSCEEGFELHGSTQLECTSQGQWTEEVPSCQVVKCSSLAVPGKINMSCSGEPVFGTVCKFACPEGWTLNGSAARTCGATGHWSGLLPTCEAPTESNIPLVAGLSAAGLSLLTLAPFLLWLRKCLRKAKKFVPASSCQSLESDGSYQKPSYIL
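Assay system: HUVEC, human umbilical vein endothelial cells / Amount: 3,000 HUVEC/well / Controls: TNF-alpha positive control, DMSO neutral control / Compound dosing: single concentration / Medium: EGM-2 over gelatin coat / Evaluation: percent E-selectin-positive cells / Signal: immunofluorescence imaging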
Starred values were filed as active, the others as inactive. A selection: hits, their analogues and other compounds. The true share with any hit is near 4%.

How did COc1cccc(Nc2nc(NCCO)nc(N3CCCC3)n2)c1 do in these assays?
Statin myotox sup: -6; FGF22 binding: 0; rRNA inh HTS: -25*; FN deposition inh: -4; E-sel inducer: 0

What do the screens show for `O=S(=O)(c1cccc2cccnc12)N1CCCc2ccccc21`?
SIRT5 block: -5; FGF22 binding: 43*; rRNA inh HTS: 4; FN deposition inh: 1; E-sel inducer: 0

Results for CCCN1C(=O)c2ccc(C(=O)Nc3ccccc3C(=O)O)cc2C1=O ?
Statin myotox sup: 8; SIRT5 block: 0; FGF22 binding: 0; rRNA inh HTS: -21*; FN deposition inh: 5; E-sel inducer: 0

Results for O=C1[C@@H](Cc2ccc(C(F)(F)F)cc2)CCn2cc(nn2)COC[C@@H]2CCCCN12 ?
rRNA inh HTS: -2; FN deposition inh: -5

What do the screens show for `COc1ccc2c3c([nH]c2c1)[C@@H](CO)N(C)CC31CCN(C(=O)c2cccnc2)CC1`?
rRNA inh HTS: 5; E-sel inducer: 0

What do the screens show for `N#CC1=C(N)C(C#N)(C#N)[C@H](c2cccnc2)[C@H]2CN(C(=O)OCc3ccccc3)CC=C12`?
Statin myotox sup: -7; SIRT5 block: 16*; FGF22 binding: 0; rRNA inh HTS: 1; FN deposition inh: 12; E-sel inducer: 0

What do the screens show for `C[C@@H]1CN([C@H](C)CO)C(=O)c2cc(-c3ccncc3)cnc2O[C@H]1CN(C)C(=O)C1CCC1`?
Statin myotox sup: 19; rRNA inh HTS: 2; E-sel inducer: 1

What do the screens show for `Cc1noc(C)c1C(=O)N(C)C[C@@H]1OCc2ccccc2-c2c(n(C)c3ccccc23)C(=O)N([C@H](C)CO)C[C@H]1C`?
Statin myotox sup: 21; SIRT5 block: 17*; FGF22 binding: 0; rRNA inh HTS: 2; FN deposition inh: 5; E-sel inducer: 0

How did Nc1ccc2c(c1)Cc1cc(Cl)c(Cl)cc1-2 do in these assays?
Statin myotox sup: 22; FGF22 binding: 0; rRNA inh HTS: -6; E-sel inducer: 2

What do the screens show for `Cc1ccc(NC(=O)CN2CCN(Cc3ccccc3)CC2)c(Br)c1`?
Statin myotox sup: 12; SIRT5 block: 0; FGF22 binding: 0; rRNA inh HTS: -23*; FN deposition inh: 1

How did COc1ccc(S(=O)(=O)N2CCC3(CC2)CN(C(=O)c2cccnc2)[C@@H](CO)c2c3c3ccc(OC)cc3n2C)cc1 do in these assays?
SIRT5 block: 21*; FGF22 binding: 0; rRNA inh HTS: -7; E-sel inducer: -1

What do the screens show for `COCCn1c(-c2ccc(Cl)cc2)cnc1SCC(=O)NCCc1ccc(OC)c(OC)c1`?
SIRT5 block: 0; FGF22 binding: 0; rRNA inh HTS: -22*; FN deposition inh: -1

Results for COC(=O)c1ccc(Cn2cc(C(F)(F)F)ccc2=O)cc1 ?
FGF22 binding: 0; rRNA inh HTS: 6; FN deposition inh: 3

What do the screens show for `C[C@@H]1CN([C@@H](C)CO)C(=O)c2cccc(NS(=O)(=O)c3cn(C)cn3)c2O[C@@H]1CN(C)C`?
Statin myotox sup: 4; SIRT5 block: 0; FGF22 binding: 0; rRNA inh HTS: -2; FN deposition inh: -3; E-sel inducer: 5

What do the screens show for `C/C(=N/NC(=O)c1ccc2c(c1)OCO2)c1cccc(NC(=O)C(C)(C)C)c1`?
Statin myotox sup: 111*; FN deposition inh: -6

Results for CCN(C(=O)c1nn(-c2ccc(OC)cc2)c(=O)c2c1c1ccccc1n2C)c1ccc(OC)cc1 ?
Statin myotox sup: 107*; SIRT5 block: 1; FGF22 binding: 0; rRNA inh HTS: 12; FN deposition inh: -14

How did O=C(Nc1ccc(F)c(Cl)c1)c1cccnc1 do in these assays?
Statin myotox sup: 0; SIRT5 block: -9; FGF22 binding: 0; rRNA inh HTS: 18; FN deposition inh: -10

What do the screens show for `O=C(N[C@@H](Cc1cccnc1)C(=O)N1CCC[C@H]1C(=O)NCCc1ccccc1Cl)c1cccs1`?
SIRT5 block: 4; FGF22 binding: 0; rRNA inh HTS: -17*; FN deposition inh: -1; E-sel inducer: 0

Results for Cc1cccc(/C=N/n2c(-c3cc(-c4ccccc4)n[nH]3)n[nH]c2=S)c1 ?
SIRT5 block: -5; FGF22 binding: 0; rRNA inh HTS: 8; FN deposition inh: -5; E-sel inducer: 2

How did Cn1c(=O)c2c(nc(NCCNC(=O)c3ccco3)n2Cc2ccc(F)cc2)n(C)c1=O do in these assays?
Statin myotox sup: -5; SIRT5 block: -2; FGF22 binding: 1.8*; rRNA inh HTS: 0; FN deposition inh: -2

What do the screens show for `O=C(N[C@@H]1CC[C@H](CCNS(=O)(=O)c2ccccc2Cl)O[C@@H]1CO)c1ccc(F)cc1`?
Statin myotox sup: -2; SIRT5 block: -1; FGF22 binding: 0; rRNA inh HTS: -1; FN deposition inh: 7; E-sel inducer: 0

What do the screens show for `CC(C)n1cc(CN2CCCC(C(=O)Nc3cccc(-c4cc5ccccc5[nH]4)c3)C2)cn1` (centres undefined)?
Statin myotox sup: -1; SIRT5 block: -1; FGF22 binding: 0; rRNA inh HTS: -69; FN deposition inh: 7

Results for O=C1NC(Cc2c[nH]c3ccccc23)C(=O)N1Cc1cccc2ccccc12 (centres undefined) ?
Statin myotox sup: -1; SIRT5 block: -2; FGF22 binding: 43*; rRNA inh HTS: -27; FN deposition inh: 8

Results for CC1(C#CC[N+]2(C)CCCCC2)CCC2C(O1)c1ccccc1OC2(C)C (centres undefined) ?
SIRT5 block: 0; FGF22 binding: 44*; rRNA inh HTS: 22; FN deposition inh: -13; E-sel inducer: 15

How did CN(C)C(/C=C/Nc1ccc(Br)cc1)=C(C#N)C#N do in these assays?
SIRT5 block: -3; FGF22 binding: 43*; rRNA inh HTS: 4; FN deposition inh: 8; E-sel inducer: 0

What do the screens show for `CC(C)CC#Cc1ccc2c(c1)O[C@@H](CN(C)C(=O)C1CCCCC1)[C@H](C)CN([C@H](C)CO)S2(=O)=O`?
Statin myotox sup: -30; SIRT5 block: 19*; FGF22 binding: 0; rRNA inh HTS: 3; FN deposition inh: -22; E-sel inducer: -1

How did CC(=O)Nc1ccc2nc(NC(=O)COc3ccccc3Cl)sc2c1 do in these assays?
Statin myotox sup: -6; SIRT5 block: -5; FGF22 binding: 43*; rRNA inh HTS: -2; FN deposition inh: -17

What do the screens show for `C[C@H]1CN([C@@H](C)CO)C(=O)c2cc(C#CCC3CCCC3)cnc2O[C@H]1CN(C)C(=O)c1cnccn1`?
Statin myotox sup: -4; SIRT5 block: 24*; FGF22 binding: 0; rRNA inh HTS: 2; FN deposition inh: -12; E-sel inducer: 1
